# In ChEMBL document CHEMBL4350973, “CF2H, a Functional Group-Dependent Hydrogen-Bond Donor: Is It a More or Less Lipophilic Bioisostere of OH, SH, and CH3?” (J Med Chem, 2019):
# Experiment: Octanol/water partition co-efficient, log P of compound by UV-spectrophotometry-based shake-flask method
# Type: physicochemical
# Details: not given
# Summary of the method: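 Shake-flask partition between octanol and water, each pre-saturated with the other phase for at least 24 h. Compound dissolved at 10 mM in water-saturated octanol; water/octanol volume ratio set from preliminary runs according to polarity. Phases centrifuged 3000 rpm, 5 min. Diluted octanol phase read by UV absorbance at λmax, absorbance kept within 0.2-1. Water concentration obtained by difference; log P from the volume ratio. Triplicates.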
row,SMILES,logP
1,Cc1ccc(Br)cc1,2.91
2,Cc1ccc(C#N)cc1,2
3,COc1ccc(C)cc1,2.67
4,CN1C(=O)c2ccccc2C1=O,1.33
5,C[S+]([O-])c1ccc([N+](=O)[O-])cc1 (centres undefined),0.49
6,FC(F)c1ccc(Br)cc1,2.78
7,FC(F)c1ccccc1,2.4
8,N#Cc1ccc(C(F)F)cc1,1.75
9,O=[N+]([O-])c1ccc(C(F)F)cc1,2.12
10,[O-][S+](CCc1ccccc1)C(F)F (centres undefined),1.42
11,Cc1ccc(C(F)F)cc1,2.94
12,C[S+]([O-])CCc1ccccc1 (centres undefined),0.63
13,CSCCc1ccccc1,2.95
14,O=S(=O)(CCc1ccccc1)C(F)F,1.87
15,FC(F)OCCc1ccccc1,3.16
16,O=[N+]([O-])c1ccc(S(=O)(=O)C(F)F)cc1,1.7
17,FC(F)CCc1ccccc1,3.02
18,O=[N+]([O-])c1ccc([S+]([O-])C(F)F)cc1 (centres undefined),1.37
19,COCCc1ccccc1,2.23
20,CS(=O)(=O)CCc1ccccc1,0.82
21,O=C1c2ccccc2C(=O)N1C(F)F,1.53
22,FC(F)SCCc1ccccc1,3.16
23,O=C(OC(F)F)c1ccccc1,2.66
24,COc1ccc(C(F)F)cc1,2.61
25,CS(=O)(=O)c1ccc([N+](=O)[O-])cc1,0.61
26,Cc1ccc([N+](=O)[O-])cc1 [4-NITROTOLUENE],2.35
27,COC(=O)c1ccccc1 [METHYL BENZOATE],2.27
28,Cc1ccc(C)cc1 [P-XYLENE],3.08

# Experiment: Lipophilicity, log P of the compound
# Type: physicochemical
# Details: octanol/water
# Summary of the method: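 Shake-flask partition between mutually pre-saturated octanol and water (at least 24 h pre-saturation). Compound dissolved at 10 mM in water-saturated octanol; water/octanol volume ratio set by preliminary runs according to polarity. Phases centrifuged 3000 rpm, 5 min; diluted octanol aliquot read by UV absorbance at λmax (range 0.2-1). Water concentration obtained by difference; log P from volume ratio; triplicates.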
row,SMILES,logP
1,CCCc1ccccc1,3.7
